Laboratory results: ChEMBL document CHEMBL1121710, “alpha-Ethynyl and alpha-vinyl analogues of ornithine as enzyme-activated inhibitors of mammalian ornithine decarboxylase” (J Med Chem, 1981)

Columns and labels:
[1] = target: T1, Ornithine decarboxylase (Rattus norvegicus) (UniProt P09057); experiment: Effect on the time of half-inactivation of ornithine decarboxylase in the presence of 10 uM concentration + 1 mM L-2-methylornithine; assay type: functional
T1 sequence (whole entry): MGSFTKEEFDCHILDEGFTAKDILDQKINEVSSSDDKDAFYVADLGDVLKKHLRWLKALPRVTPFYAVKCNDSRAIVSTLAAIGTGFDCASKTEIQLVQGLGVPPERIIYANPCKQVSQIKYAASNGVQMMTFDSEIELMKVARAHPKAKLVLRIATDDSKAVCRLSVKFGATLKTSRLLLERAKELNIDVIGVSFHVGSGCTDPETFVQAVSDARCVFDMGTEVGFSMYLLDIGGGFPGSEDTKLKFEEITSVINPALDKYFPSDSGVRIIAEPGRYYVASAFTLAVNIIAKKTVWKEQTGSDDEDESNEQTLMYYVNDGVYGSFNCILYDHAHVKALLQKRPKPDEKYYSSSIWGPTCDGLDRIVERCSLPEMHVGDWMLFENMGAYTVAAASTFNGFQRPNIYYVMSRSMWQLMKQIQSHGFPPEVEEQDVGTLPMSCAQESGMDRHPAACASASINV
How it was run: (§1)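 Rat liver ODC from thioacetamide-treated rats (150 mg/kg, 18 h before sacrifice), purified about tenfold by acid treatment at pH 4.6. Enzyme preincubated at 37 °C in 30 mM sodium phosphate pH 7.1 with 5 mM dithiothreitol, 0.1 mM pyridoxal phosphate, inhibitor and 1 mM effector where listed. Half-inactivation time derived from pseudo-first-order loss.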

[2] = target: T1, Ornithine decarboxylase (Rattus norvegicus); experiment: Effect on the time of half-inactivation of ornithine decarboxylase in the presence of 10 uM concentration + 1 mM D-2-methylornithine; assay type: functional; how it was run: as §1
[3] = target: T1, Ornithine decarboxylase (Rattus norvegicus); experiment: The compound was tested for the inhibitory activity against L-orinithine carboxylase in ventral prostate of the rat at dose 50 mg/kg, ip); assay type: functional, organism-based; design: dose 50 mg/kg; scale not given: the % may be the effect or the level left; settings: Prostate gland
How it was run: (§2)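 Male Sprague–Dawley rats (200–220 g), fed ad libitum, 12 h light/dark. Single ip dose in 0.9% saline; saline-injected controls. Killed by decapitation 5 h later at a fixed time of day. Ventral prostate, testis and thymus homogenized; ODC activity measured as CO2 release and expressed as % of control. Mean ± SEM of five animals; Student's t test.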

[4] = target: T1, Ornithine decarboxylase (Rattus norvegicus); experiment: Effect on the time of half-inactivation of ornithine decarboxylase in the presence of 10 uM concentration + 1 mM L-ornithine; assay type: functional; how it was run: as §1
[5] = target: T1, Ornithine decarboxylase (Rattus norvegicus); experiment: The compound was tested for the inhibitory activity against L-orinithine carboxylase inventral prostate of the rat at dose 100 mg/kg, ip); assay type: functional, organism-based; design: dose 100 mg/kg; scale not given: the % may be the effect or the level left; settings: Prostate gland; how it was run: as §2
[6] = target: T1, Ornithine decarboxylase (Rattus norvegicus); experiment: Effect on the time of half-inactivation of ornithine decarboxylase at 10 uM concentration; assay type: functional; how it was run: as §1
[7] = target: T1, Ornithine decarboxylase (Rattus norvegicus); experiment: The compound was tested for the inhibitory activity against L-orinithine carboxylase in ventral prostate of the rat at dose 12.5 mg/kg, ip); assay type: functional, organism-based; design: dose 12.5 mg/kg; scale not given: the % may be the effect or the level left; settings: Prostate gland; how it was run: as §2
[8] = target: T1, Ornithine decarboxylase (Rattus norvegicus); experiment: The compound was tested for the inhibitory activity against L-orinithine carboxylase in rat thymus. dose 200 mg/kg, ip); assay type: functional, organism-based; design: dose 200 mg/kg; scale not given: the % may be the effect or the level left; settings: at 200 mg/kg; how it was run: as §2
[9] = target: T1, Ornithine decarboxylase (Rattus norvegicus); experiment: The compound was tested for the inhibitory activity against L-orinithine carboxylase in ventral prostate of the rat at dose 25 mg/kg, ip); assay type: functional, organism-based; design: dose 25 mg/kg; scale not given: the % may be the effect or the level left; settings: Prostate gland; how it was run: as §2
[10] = target: T1, Ornithine decarboxylase (Rattus norvegicus); experiment: The compound was tested for the inhibitory activity against L-orinithine carboxylase in rat testis. dose 200 mg/kg, ip); assay type: functional, organism-based; design: dose 200 mg/kg; scale not given: the % may be the effect or the level left; settings: at 200 mg/kg; how it was run: as §2
[11] = target: T1, Ornithine decarboxylase (Rattus norvegicus); experiment: The compound was tested for the inhibitory activity against L-orinithine carboxylase in ventral prostate of the rat dose 200 mg/kg, ip); assay type: functional, organism-based; design: dose 200 mg/kg; scale not given: the % may be the effect or the level left; settings: Prostate gland; at 200 mg/kg; how it was run: as §2

Time of half inactivation [1]: 270 min
Time of half inactivation [2]: 26 min
Control [3]: 40%
Time of half inactivation [4]: 81 min
Control [5]: 19%
Time of half inactivation [6]: 18 min
Control [7]: 59%
Control [8]: 54%
Control [9]: 56%
Control [10]: 80%
Control [11]: 18%
Structure (SMILES): C#CC(N)(CCCN)C(=O)O (stereo unspecified)
